Source: ChEMBL document CHEMBL4673246, “Directing Drugs to Bugs: Antibiotic-Carbohydrate Conjugates Targeting Biofilm-Associated Lectins of Pseudomonas aeruginosa” (J Med Chem, 2020)
≈ marks a conversion by molar mass, not a printed value.

Columns and labels:
[1] = Inhibition of Pseudomonas aeruginosa ATCC 33347 LecA expressed in Escherichia coli BL21(DE3) cells incubated for 30 to 60 mins by (N-(fluorescein-5-yl)-N'-(beta-D-(m-aminophenyl)-galactopyranosyl)thiocarbamide) reporter based fluorescence polarization assay
Method in brief: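 LecA at 40 μM with 20 nM fluorescein-galactoside reporter in TBS/Ca. Test compound serial dilutions in 30% DMSO co-solvent, triplicate. Incubation 30–60 min at room temperature, then fluorescence polarization read (ex 485, em 535 nm), blank-corrected for LecA alone. Four-parameter fit with plateaus fixed by the p-nitrophenyl β-D-galactoside control. At least three independent plates.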

Pseudomonas aeruginosa [2] = experiment: Antibacterial activity against Pseudomonas aeruginosa PAO1 assessed as growth inhibition after 18 to 20 hrs by broth microdilution assay; assay type: functional; details: time 18-20 hrs
Method in brief: (§1)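 Overnight LB-agar colonies suspended to OD600 0.08–0.13, diluted 1:100; final inoculum 5 × 10^5 CFU/mL. 37 °C, 18–20 h, humid. MIC = lowest concentration without visible growth; range from at least three independent experiments.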

Escherichia coli [3] = experiment: Antibacterial activity against Escherichia coli K-12 MG1655 assessed as growth inhibition after 18 to 20 hrs by broth microdilution assay; assay type: functional; details: time 18-20 hrs; method in brief: as §1
Pseudomonas aeruginosa [4] = experiment: Antibacterial activity against Pseudomonas aeruginosa PA14 harboring LecA deletion mutant assessed as growth inhibition after 18 to 20 hrs by broth microdilution assay; assay type: functional; details: time 18-20 hrs; method in brief: as §1
Pseudomonas aeruginosa [5] = experiment: Antibacterial activity against Pseudomonas aeruginosa PAO1 assessed as growth inhibition after 18 to 20 hrs in presence of PMBN by broth microdilution assay; assay type: functional; details: time 18-20 hrs
Method in brief: (§2)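 Broth microdilution per EUCAST guidelines in Müller-Hinton broth II (Ca2+/Mg2+ supplemented, pH 7.3). Colonies from overnight LB-agar plates were suspended to OD600 0.08–0.13, diluted 1:100, final inoculum 5 × 10^5 CFU/mL. PMBN at 2 μg/mL was added to the inoculum where indicated. Incubation 37 °C, 18–20 h. MIC was the lowest concentration with no visible growth. At least three independent experiments.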

Pseudomonas aeruginosa [6] = experiment: Antibacterial activity against Pseudomonas aeruginosa PA14 assessed as growth inhibition after 18 to 20 hrs by broth microdilution assay; assay type: functional; details: time 18-20 hrs; method in brief: as §1
Pseudomonas aeruginosa [7] = experiment: Antibacterial activity against Pseudomonas aeruginosa PA14 harboring LecB deletion mutant assessed as growth inhibition after 18 to 20 hrs by broth microdilution assay; assay type: functional; details: time 18-20 hrs; method in brief: as §1
Staphylococcus carnosus = experiment: Antibacterial activity against Staphylococcus carnosus DSM 20501 assessed as growth inhibition after 18 to 20 hrs by broth microdilution assay; assay type: functional; details: time 18-20 hrs; method in brief: as §1
Pseudomonas aeruginosa [8] = experiment: Antibacterial activity against Pseudomonas aeruginosa PA14 assessed as growth inhibition after 18 to 20 hrs in presence of PMBN by broth microdilution assay; assay type: functional; details: time 18-20 hrs
Method in brief: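 Cation-supplemented Mueller-Hinton broth II; final inoculum 5 × 10^5 CFU/mL. Incubated at 37 °C for 18–20 h. MIC read visually as the lowest concentration without growth; at least three independent experiments.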

[9] = Clearance in mouse liver microsomes; assay type: ADME, Microsome
[10] = Half life in human plasma at 40 uM measured up to 150 mins by LC-MS/MS analysis; assay type: ADME, cell-free
[11] = Cytotoxicity against human A549 cells assessed as growth inhibition at 100 uM after 48 hrs by MTT assay relative to control; assay type: cell-based; details: read-out: GI
Method in brief: (§3)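 MTT assay: HEK293 or A549 cells seeded at 2 × 10^5 per well. Compounds (final DMSO 1%) were added 24 h after seeding. Living cell mass was read after 48 h.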

[12] = Cytotoxicity against HEK293 cells assessed as growth inhibition at 100 uM after 48 hrs by MTT assay relative to control; assay type: cell-based; details: human, read-out: GI; method in brief: as §3
[13] = Protein binding in human plasma at 1 uM measured up to 6 hrs by LC-MS/MS analysis; assay type: ADME, cell-free
Method in brief: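 Rapid equilibrium dialysis: human plasma diluted with PBS pH 7.4 on one side, PBS on the other, compound at 1 μM final. Shaken at 37 °C for 6 h. Sampled at 0, 5 and 6 h and quantified by LC-MS/MS. Binding calculated from the concentration difference between chambers. Warfarin as control.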

[14] = Clearance in human liver microsomes; assay type: ADME, Microsome
Pseudomonas aeruginosa [15] = experiment: Potency index ratio of pNP-beta-D-Gal IC50 to test compound IC50 for Inhibition of Pseudomonas aeruginosa ATCC 33347 LecA expressed in Escherichia coli BL21(DE3) cells
Pseudomonas aeruginosa [16] = experiment: Potency index ratio of Me-alpha-D-Gal IC50 to test compound IC50 for Inhibition of Pseudomonas aeruginosa ATCC 33347 LecA expressed in Escherichia coli BL21(DE3) cells
Escherichia coli [17] = experiment: Antibacterial activity against Escherichia coli DSM 1116 assessed as growth inhibition after 18 to 20 hrs by broth microdilution assay; assay type: functional; details: time 18-20 hrs
Method in brief: as §2, with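 “7.3). Test range 128 to 0.125 μg/mL, from DMSO stocks.” for “7.3).”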

[18] = Inhibition of Pseudomonas aeruginosa PAO1 LecB expressed in Escherichia coli BL21(DE3) cells incubated for 4 to 8 hrs by (N-(fluorescein-5-yl)-N'-(alpha-L-fucopyranosyl ethylene)thiocarbamide) reporter based fluorescence polarization assay
[19] = Inhibition of Pseudomonas aeruginosa PA14 LecB expressed in Escherichia coli BL21(DE3) cells incubated for 4 to 8 hrs by (N-(fluorescein-5-yl)-N'-(alpha-L-fucopyranosyl ethylene)thiocarbamide) reporter based fluorescence polarization assay

Row | SMILES | IC50 [1] [µM] | MIC (Pseudomonas aeruginosa [2]) [µg/mL] | MIC (Escherichia coli [3]) [µg/mL] | MIC (Pseudomonas aeruginosa [4]) [µg/mL] | MIC (Pseudomonas aeruginosa [5]) [µg/mL] | MIC (Pseudomonas aeruginosa [6]) [µg/mL] | MIC (Pseudomonas aeruginosa [7]) [µg/mL] | MIC (Staphylococcus carnosus) [µg/mL] | MIC (Pseudomonas aeruginosa [8]) [µg/mL] | microsomal CLint [9] [µL/min/mg] | half-life at […], 40 µM [10] [h] | inhibition at 48 h, 100 µM [11] [%] | inhibition at 48 h, 100 µM [12] [%] | PPB [13] [%] | microsomal CLint [14] [µL/min/mg] | Ratio IC50 (Pseudomonas aeruginosa [15]) | Ratio IC50 (Pseudomonas aeruginosa [16]) | MIC (Escherichia coli [17]) [µg/mL] | IC50 [18] [µM] | IC50 [19] [µM]
1 | O=C(CCn1cc(CN2CCN(c3cc4c(cc3F)c(=O)c(C(=O)O)cn4C3CC3)CC2)nn1)Nc1ccc(S[C@@H]2O[C@H](CO)[C@H](O)[C@H](O)[C@H]2O)cc1 | 32.2 | 16 (≈ 21.2 µM) | 2 (≈ 2.65 µM) | 8 (≈ 10.6 µM) | 4 | 8 (≈ 10.6 µM) | 8 (≈ 10.6 µM) | 32 (≈ 42.5 µM) | 8 |  |  |  |  |  |  |  |  |  |  | 
2 | O=C(Cn1cc(CN2CCN(c3cc4c(cc3F)c(=O)c(C(=O)O)cn4C3CC3)CC2)nn1)Nc1ccc(S[C@@H]2O[C@H](CO)[C@H](O)[C@H](O)[C@H]2O)cc1 | 30.4 | 16 (≈ 21.6 µM) | 2 (≈ 2.7 µM) |  | 4 |  |  | 32 (≈ 43.3 µM) | 4 | 10 | > 2.5 | 5 | 8 | 69 | 10 |  |  |  |  | 
3 | O=C(CCn1cc(CCN2CCN(c3cc4c(cc3F)c(=O)c(C(=O)O)cn4C3CC3)CC2)nn1)Nc1ccc(S[C@@H]2O[C@H](CO)[C@H](O)[C@H](O)[C@H]2O)cc1 | 28 | > 64 | 16 (≈ 20.8 µM) | > 64 | 32 | > 64 | > 64 | > 64 | 32 |  |  |  |  |  |  |  |  |  |  | 
4 | [N-]=[N+]=NCCCCC(=O)Nc1ccc(S[C@@H]2O[C@H](CO)[C@H](O)[C@H](O)[C@H]2O)cc1 | 29.9 |  |  |  |  |  |  |  |  |  |  |  |  |  |  | < 2 | < 3 |  |  | 
5 | O=C(CCCn1cc(CN2CCN(c3cc4c(cc3F)c(=O)c(C(=O)O)cn4C3CC3)CC2)nn1)Nc1ccc(S[C@@H]2O[C@H](CO)[C@H](O)[C@H](O)[C@H]2O)cc1 | 27.3 | 16 (≈ 20.8 µM) | 1 (≈ 1.3 µM) | 8 (≈ 10.4 µM) | 4 | 8 (≈ 10.4 µM) | 8 (≈ 10.4 µM) |  | 4 |  |  |  |  |  |  |  |  | 2 (≈ 2.6 µM) |  | 
6 | O=C(CCCn1cc(CCN2CCN(c3cc4c(cc3F)c(=O)c(C(=O)O)cn4C3CC3)CC2)nn1)Nc1ccc(S[C@@H]2O[C@H](CO)[C@H](O)[C@H](O)[C@H]2O)cc1 | 29.3 | > 64 | 16 (≈ 20.5 µM) | > 64 | 32 | > 64 | > 64 | 64 (≈ 81.9 µM) | 32 |  |  |  |  |  |  |  |  | 4 (≈ 5.12 µM) |  | 
7 | C[C@@H]1O[C@H](CNS(=O)(=O)c2ccc(CCn3cc(CN4CCN(c5cc6c(cc5F)c(=O)c(C(=O)O)cn6C5CC5)CC4)nn3)s2)[C@@H](O)[C@H](O)[C@@H]1O |  | ≥ 64 | 8 (≈ 10.5 µM) | ≥ 64 | 32 | 64 (≈ 84 µM) | 64 (≈ 84 µM) | ≥ 64 | 64 | 10 | > 2.5 | -9 | 11 | 75 | 15 |  |  | 16 (≈ 21 µM) | 2.37 | 2.24
8 | C[C@@H]1O[C@H](CNS(=O)(=O)c2ccc(CCN=[N+]=[N-])s2)[C@@H](O)[C@H](O)[C@@H]1O |  |  |  |  |  |  |  |  |  |  |  |  |  |  |  |  |  |  | 3.91 | 1.87
9 | O=C(CCCCn1cc(CCN2CCN(c3cc4c(cc3F)c(=O)c(C(=O)O)cn4C3CC3)CC2)nn1)Nc1ccc(S[C@@H]2O[C@H](CO)[C@H](O)[C@H](O)[C@H]2O)cc1 | 26.2 | > 64 | 16 (≈ 20.1 µM) | > 64 | 32 | > 64 | > 64 | ≥ 64 | 32 |  |  |  |  |  |  |  |  | 4 (≈ 5.03 µM) |  | 
10 | CO[C@H]1O[C@H](CO)[C@H](O)[C@H](O)[C@H]1O | 71.7 |  |  |  |  |  |  |  |  |  |  |  |  |  |  |  |  |  |  | 
